Test results taken from ChEMBL document CHEMBL4118165, “Synthesis and kinetic evaluation of ethyl acrylate and vinyl sulfone derived inhibitors for human cysteine cathepsins” (Bioorg Med Chem Lett, 2018).

How the values were obtained:
[1] = target: Cathepsin S (Homo sapiens) (UniProt P25774); assay: Irreversible inhibition of human cathepsin S using Z-Phe-Arg-AMC as substrate by fluorimetric analysis; conditions: TDE = time-dependent effect
Procedure, shortened: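 Human cathepsin S monitored fluorimetrically (ex 360, em 440 nm) at 25 °C, pH 6.0. […] Progress curves were fitted non-linearly for kobs, and kinac/Ki was calculated including the [S]/Km competition term.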

[2] = target: Procathepsin L (Homo sapiens) (UniProt P07711); assay: Irreversible inhibition of human cathepsin L using Z-Phe-Arg-pNA as substrate assessed as ratio of Kinac/Ki after 10 to 80 mins by photometric analysis
[3] = target: Procathepsin L (Homo sapiens) (UniProt P07711); assay: Irreversible inhibition of human cathepsin L using Z-Phe-Arg-pNA as substrate by photometric analysis; conditions: TDE = time-dependent effect
[4] = target: T1, Cathepsin K (Homo sapiens) (UniProt P43235); assay: Irreversible inhibition of human cathepsin K using Z-Leu-Arg-AMC as substrate assessed as ratio of Kinac/Ki after 10 to 80 mins by fluorimetric analysis
T1 sequence (whole entry): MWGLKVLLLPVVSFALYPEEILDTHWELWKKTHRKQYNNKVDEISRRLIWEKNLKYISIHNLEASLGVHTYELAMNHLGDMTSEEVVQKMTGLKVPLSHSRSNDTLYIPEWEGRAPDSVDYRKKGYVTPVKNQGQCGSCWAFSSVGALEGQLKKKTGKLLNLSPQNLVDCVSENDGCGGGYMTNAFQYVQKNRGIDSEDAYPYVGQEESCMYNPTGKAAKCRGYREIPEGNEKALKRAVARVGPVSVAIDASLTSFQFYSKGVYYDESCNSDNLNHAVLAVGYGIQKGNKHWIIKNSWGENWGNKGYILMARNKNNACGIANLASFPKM

[5] = target: Cathepsin B (Homo sapiens) (UniProt P07858); assay: Irreversible inhibition of human cathepsin B using Z-Arg-Arg-pNA as substrate by photometric analysis; conditions: TDE = time-dependent effect
Procedure, shortened: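 Human cathepsin B assayed photometrically at 405 nm, 37 °C, pH 6.0. […] Progress curves were fitted by non-linear regression to get kobs, and kinac/Ki was derived with correction for substrate competition ([S]/Km).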

[6] = target: Cathepsin B (Homo sapiens) (UniProt P07858); assay: Irreversible inhibition of human cathepsin B using Z-Arg-Arg-pNA as substrate assessed as ratio of Kinac/Ki after 10 to 80 mins by photometric analysis
[7] = target: T1, Cathepsin K (Homo sapiens); assay: Irreversible inhibition of human cathepsin K using Z-Leu-Arg-AMC as substrate by fluorimetric analysis; conditions: TDE = time-dependent effect
[8] = target: Cathepsin S (Homo sapiens) (UniProt P25774); assay: Irreversible inhibition of human cathepsin S using Z-Phe-Arg-AMC as substrate assessed as ratio of Kinac/Ki after 10 to 80 mins by fluorimetric analysis

Cathepsin S (Homo sapiens), sequence (P25774 115-331 limits assumed): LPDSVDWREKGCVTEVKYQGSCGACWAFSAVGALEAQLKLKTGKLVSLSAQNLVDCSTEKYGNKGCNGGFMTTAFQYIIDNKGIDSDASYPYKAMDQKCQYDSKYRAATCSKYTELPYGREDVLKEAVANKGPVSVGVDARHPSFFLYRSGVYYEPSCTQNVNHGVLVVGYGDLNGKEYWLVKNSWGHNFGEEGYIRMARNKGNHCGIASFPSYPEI
Procathepsin L (Homo sapiens), sequence (P07711 114-333 limits assumed): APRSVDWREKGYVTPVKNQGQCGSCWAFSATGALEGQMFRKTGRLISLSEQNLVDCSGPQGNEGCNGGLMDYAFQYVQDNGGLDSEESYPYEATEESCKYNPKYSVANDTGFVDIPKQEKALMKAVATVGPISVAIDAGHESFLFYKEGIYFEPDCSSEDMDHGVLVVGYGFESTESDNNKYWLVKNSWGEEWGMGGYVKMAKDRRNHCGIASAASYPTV

SMILES	inhibition [1]	Ratio [2]	inhibition [3]	Ratio [4]	inhibition [5]	Ratio [6]	inhibition [7]	Ratio [8]
CCOC(=O)/C=C/CNC(=O)[C@H](CC(C)C)NC(=O)OC(C)(C)C	Tde	1280 M⁻¹ s⁻¹	Tde	11600 M⁻¹ s⁻¹	Tde	3090 M⁻¹ s⁻¹	Tde	6600 M⁻¹ s⁻¹
CCOC(=O)/C=C/CNC(=O)[C@H](Cc1ccccc1)NC(=O)CCNC(=O)OC(C)(C)C	Tde	3540 M⁻¹ s⁻¹	Tde	759 M⁻¹ s⁻¹	Tde	2660 M⁻¹ s⁻¹	Tde	879 M⁻¹ s⁻¹
CCOC(=O)/C=C/CNC(=O)[C@H](CC(C)C)NC(=O)CCNC(=O)OC(C)(C)C	Tde	554 M⁻¹ s⁻¹	Tde	2890 M⁻¹ s⁻¹	Tde	248 M⁻¹ s⁻¹	Tde	2590 M⁻¹ s⁻¹
CC(C)C[C@H](NC(=O)COCCOCCNC(=O)OC(C)(C)C)C(=O)NC/C=C/S(=O)(=O)c1ccccc1	Tde	3310 M⁻¹ s⁻¹	Tde	25.5 M⁻¹ s⁻¹	Tde	150 M⁻¹ s⁻¹	Tde	11900 M⁻¹ s⁻¹
CC(C)C[C@H](NC(=O)OC(C)(C)C)C(=O)NC/C=C/S(=O)(=O)c1ccccc1	Tde	879 M⁻¹ s⁻¹	Tde	18300 M⁻¹ s⁻¹	Tde	85.1 M⁻¹ s⁻¹	Tde	28400 M⁻¹ s⁻¹
CC(C)(C)OC(=O)NCCC(=O)N[C@@H](Cc1ccccc1)C(=O)NC/C=C/S(=O)(=O)c1ccccc1	Tde	12800 M⁻¹ s⁻¹	Tde	2230 M⁻¹ s⁻¹	Tde	214 M⁻¹ s⁻¹	Tde	13100 M⁻¹ s⁻¹
CCOC(=O)/C=C/CNC(=O)[C@H](Cc1ccccc1)NC(=O)COCCOCCNC(=O)OC(C)(C)C	Tde	652 M⁻¹ s⁻¹	Tde	297 M⁻¹ s⁻¹	Tde	348 M⁻¹ s⁻¹	Tde	557 M⁻¹ s⁻¹
CC(C)C[C@H](NC(=O)CCNC(=O)OC(C)(C)C)C(=O)NC/C=C/S(=O)(=O)c1ccccc1	Tde	671 M⁻¹ s⁻¹	Tde	12500 M⁻¹ s⁻¹	Tde	58.3 M⁻¹ s⁻¹	Tde	30600 M⁻¹ s⁻¹
CCOC(=O)/C=C/CNC(=O)[C@H](Cc1ccccc1)NC(=O)OC(C)(C)C	Tde	1120 M⁻¹ s⁻¹	Tde	752 M⁻¹ s⁻¹	Tde	3660 M⁻¹ s⁻¹	Tde	525 M⁻¹ s⁻¹
CC(C)(C)OC(=O)N[C@@H](Cc1ccccc1)C(=O)NC/C=C/S(=O)(=O)c1ccccc1	Tde	5880 M⁻¹ s⁻¹	Tde	1320 M⁻¹ s⁻¹	Tde	378 M⁻¹ s⁻¹	Tde	7960 M⁻¹ s⁻¹
